Test results from ChEMBL document CHEMBL1137499, “A new opioid designed multiple ligand derived from the micro opioid agonist endomorphin-2 and the delta opioid antagonist pharmacophore Dmt-Tic” (Bioorg Med Chem, 2007).
Numbered stars: 1 amine (or outer) side, 2 acyl side, 3 side chain; on linkers, the order of the positions; unused ones are H or OH. Square brackets hold non-standard residues; d marks the D form. Peptide text beside a SMILES is read from it. ξ: configuration not given here. Dmt = Cc1cc(O)cc(C)c1C[C@H](N)C(=O)O; Ethylenediamine = C(CN[*:2])N[*:1]; ξTic = O=C(O)C1Cc2ccccc2CN1

Legend:
Rattus norvegicus [1] = species: Rattus norvegicus; assay: Selectivity for mu-opioid receptor over delta opiod receptor in Sprague-Dawley rat brain P2 synaptosome membrane; assay type: tissue-based
Mu-type opioid receptor [2] = target: Mu-type opioid receptor (Cavia porcellus, UniProt P97266); assay: Agonist activity at mu-opioid receptor in Hartley guinea pig ileum assessed as inhibition of electrically-stimulated muscle contraction; assay type: functional, tissue-based
How it was run: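 Myenteric plexus longitudinal muscle strips (2-3 cm) from small intestine of male Hartley guinea pigs, held in organ baths of balanced salt solution, pH 7.5. Inhibition of electrically evoked contraction was measured. IC50 (nM) was read from dose-response curves, with dermorphin as internal standard. Values are means ± SE of five or six separate assays.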

[3] = target: Delta-type opioid receptor (Rattus norvegicus, UniProt P33533); assay: Displacement of [3H]deltorphin 2 from delta-opioid receptor in Sprague-Dawley rat brain P2 synaptosome membrane; assay type: tissue-based
How it was run: (§1)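 Competition binding at equilibrium, 2.5 h at room temperature (23 °C), on rat brain P2 synaptosomes. Filters were soaked in 0.1% polyethylenimine and washed three times with ice-cold buffered BSA. Duplicate assays used 5-8 doses and 3-5 independent membrane preparations. Ki was derived by Cheng-Prusoff; means ± SE.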

Mu-type opioid receptor [4] = target: Mu-type opioid receptor (Rattus norvegicus, UniProt P33535); assay: Displacement of [3H]DAMGO from mu-opioid receptor in Sprague-Dawley rat brain P2 synaptosome membrane; assay type: tissue-based; how it was run: as §1
Rattus norvegicus [5] = species: Rattus norvegicus; assay: Selectivity for delta-opioid receptor over mu opiod receptor in Sprague-Dawley rat brain P2 synaptosome membrane; assay type: tissue-based

Sequence of Delta-type opioid receptor (P33533 whole entry): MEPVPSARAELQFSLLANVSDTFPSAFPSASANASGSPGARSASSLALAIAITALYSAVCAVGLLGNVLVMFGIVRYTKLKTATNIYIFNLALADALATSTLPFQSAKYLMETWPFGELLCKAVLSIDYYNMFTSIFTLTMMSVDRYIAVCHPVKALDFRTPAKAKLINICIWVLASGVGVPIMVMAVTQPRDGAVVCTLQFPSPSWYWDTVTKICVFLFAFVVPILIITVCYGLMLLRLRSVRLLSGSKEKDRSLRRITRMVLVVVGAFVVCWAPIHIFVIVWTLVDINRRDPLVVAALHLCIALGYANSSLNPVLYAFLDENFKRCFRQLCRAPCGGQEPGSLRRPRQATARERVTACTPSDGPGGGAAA
Sequence of Mu-type opioid receptor (Cavia porcellus, UniProt P97266) (P97266 whole entry): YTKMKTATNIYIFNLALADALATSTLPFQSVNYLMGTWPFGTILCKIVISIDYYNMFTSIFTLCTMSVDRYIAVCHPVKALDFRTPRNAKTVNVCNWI
Sequence of Mu-type opioid receptor (Rattus norvegicus, UniProt P33535) (P33535 whole entry): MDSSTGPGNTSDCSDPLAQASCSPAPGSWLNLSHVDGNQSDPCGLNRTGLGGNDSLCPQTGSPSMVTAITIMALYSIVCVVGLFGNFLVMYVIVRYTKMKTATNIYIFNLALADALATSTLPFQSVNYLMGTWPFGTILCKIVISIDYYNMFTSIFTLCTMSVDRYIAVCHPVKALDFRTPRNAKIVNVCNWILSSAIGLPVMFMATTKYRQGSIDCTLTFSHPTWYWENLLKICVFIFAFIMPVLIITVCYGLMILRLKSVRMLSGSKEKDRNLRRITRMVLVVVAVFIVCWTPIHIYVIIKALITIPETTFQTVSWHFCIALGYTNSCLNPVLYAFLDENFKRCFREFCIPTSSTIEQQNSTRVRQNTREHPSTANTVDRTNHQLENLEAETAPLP

For `Cc1cc(O)cc(C)c1C[C@H](N)C(=O)N1Cc2ccccc2CC1C(=O)NCCNC(=O)[C@H](Cc1ccccc1)NC(=O)[C@H](Cc1ccccc1)NC(=O)[C@@H]1CCCN1C(=O)[C@@H](N)Cc1ccc(O)cc1` (stereo partly drawn), which Ratio Ki (Rattus norvegicus [1]) is on record?
The Ratio Ki was 1.41.

For `Cc1cc(O)cc(C)c1C[C@H](N)C(=O)N1Cc2ccccc2C[C@H]1C(=O)NCCNC(=O)[C@H](Cc1ccccc1)NC(=O)[C@H](Cc1ccccc1)NC(=O)[C@@H]1CCCN1C(=O)[C@@H](N)Cc1ccc(O)cc1`, which IC50 (Mu-type opioid receptor [2]) is on record?
Its IC50 is 25.1 nM.

And the Ki [3]?
The Ki was 1.45 nM.

What about the Ki (Mu-type opioid receptor [4]) of the same molecule?
The Ki was 1.03 nM.

For `Cc1cc(O)cc(C)c1C[C@H](N)C(=O)N1Cc2ccccc2CC1C(=O)NCCN` (stereo partly drawn) (H-[Dmt]-[ξTic]-Ethylenediamine), which IC50 (Mu-type opioid receptor [2]) is on record?
The IC50 was 286 nM.

What about the Ki [3] of the same molecule?
The Ki was 1.81 nM.

And the Ratio Ki (Rattus norvegicus [5])?
The Ratio Ki was 3.36.

And the Ki (Mu-type opioid receptor [4])?
The Ki was 2.72 nM.
